From ChEMBL document CHEMBL4706506 (Eur J Med Chem, 2020) come the findings set out here.

Data set [1] has as its system HeLa. Briefly: Antiproliferative activity against human HeLa cells assessed as inhibition of cell proliferation measured after 48 hrs by CCK-8 assay. The class given is functional, cell-based. The gist of the method: (§1)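 RPMI-1640 with 10% FBS, 37 °C, 5% CO2. Cells seeded at 1-3 × 10^4/well and exposed to 0.00098–64 μM (nine 4-fold steps) or 0.1% DMSO vehicle for 48 h. CCK-8 then added for 4 h; absorbance read at 450 nm. IC50 taken from dose–response curves; mean ± SD of three independent experiments.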

The test system of data set [2] is MCF7. Briefly: Antiproliferative activity against human MCF7 cells assessed as inhibition of cell proliferation measured after 48 hrs by CCK-8 assay. Type of data set: functional, cell-based. The conditions noted are these: MCF7, 48 h.
For data set [3], the system named is A549. Kind of data set: Antiproliferative activity against human A549 cells assessed as inhibition of cell proliferation measured after 48 hrs by CCK-8 assay. The conditions noted are these: A549, 48 h. The class given is functional, cell-based. Summed up: as §1
Data set [4] deals with HCT-116. Kind of data set: Antiproliferative activity against human HCT-116 cells assessed as inhibition of cell proliferation measured after 48 hrs by CCK-8 assay. Type of data set: functional, cell-based. The conditions noted are these: HCT-116, 48 h. The gist of the method: as §1
The test system of data set [5] is B16-F0. Kind of data set: Antiproliferative activity against mouse B16-F0 cells assessed as inhibition of cell proliferation measured after 48 hrs by CCK-8 assay. The class given is functional, cell-based. The conditions noted are these: B16F0, 48 h. Summed up:
as §1

The nature of data set [6]: Inhibition of pig brain tubulin polymerization measured by light scattering based spectrophotometer method. The class given is tissue-based, Sus scrofa. Summed up:
(§2)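 Porcine brain tubulin purified by three assembly/disassembly cycles and phosphocellulose chromatography. Mixed with graded compound concentrations in PEM (100 mM PIPES, 1 mM EGTA, 1 mM MgCl2) with 1 mM GTP and 5% glycerol. Polymerization followed at 37 °C by light scattering at 340 nm; variants ran at 30 °C, or with 5 min preincubation before GTP addition. IC50 reported.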

Data set [7] is described as follows: Binding affinity to pig brain tubulin at 30 degree C without preincubation. Type of data set: tissue-based, Sus scrofa. The gist of the method: as §2
Data set [8] in a line: Binding affinity to pig brain tubulin at 37 degree C without preincubation. The class given is tissue-based, Sus scrofa. Summed up:
as §2

Data set [9] in a line: Binding affinity to pig brain tubulin at 37 degree C preincubated for 5 mins. Type of data set: tissue-based, Sus scrofa. Summed up: as §2
The test system of data set [10] is MCF7. Briefly: Induction of cell cycle arrest in human MCF7 cells assessed as accumulation of cells at G2/M phase measured after 48 hrs by FACS Calibur flow cytometry in relative to control. Type of data set: functional, cell-based. Summed up:
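MCF-7 cells plated for 24 h, then exposed to compound (5 or 10 nM; DMSO control) for 48 h. Fixed in 70% ethanol at 4 °C for 12 h, then RNase A and propidium iodide staining for 30 min. DNA content measured by flow cytometry.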

For data set [11], the system named is MCF7. Briefly: Inhibition of cell migration in human MCF7 cells measured after 24 hrs by phase contrast microscopy based wound healing assay relative to control. The conditions noted are these: dose 10-40 nM. The class given is functional. The gist of the method: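 Confluent MCF-7 monolayers, grown 24 h, scratched with a pipette tip and washed with PBS. Medium with 0, 10, 20 or 40 nM compound added. Wounds photographed by phase contrast at 0 and 24 h; migration distance measured manually.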

Data set [12] deals with B16-F0. Kind of data set: Inhibition of tubulin polymerization in mouse B16-F0 cells at 160 nM measured after 6 hrs by DAPI staining based immunofluorescent assay relative to control. The conditions noted are these: dose 40.0 nM, in the assay text read “at 40 nM” for “at 160 nM”. Type of data set: cell-based. The gist of the method:
(§3)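 Fixed in 4% paraformaldehyde, permeabilized with 0.5% Triton X-100 for 15 min, goat serum blocked. Anti-tubulin antibody 2 h at 4 °C, then fluorescent secondary antibody and DAPI nuclear counterstain. Imaged by confocal microscopy.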

The test system of data set [13] is B16-F0. Kind of data set: Inhibition of tubulin polymerization in mouse B16-F0 cells at 40 nM measured after 6 hrs by DAPI staining based immunofluorescent assay relative to control. Type of data set: cell-based. Summed up: as §3
A short description of data set [14]: Metabolic stability in human liver microsomes assessed as half life in presence of NADPH at 0.5 uM measured after 4 hrs by LC/MS method. The class given is ADME, Microsome.
Data set [15] in a line: Metabolic stability in mouse liver microsomes assessed as half life in presence of NADPH at 0.5 uM measured after 4 hrs by LC/MS method. The class given is ADME, Microsome.
The test system of data set [16] is B16-F0. Kind of data set: Antitumour activity against mouse B16-F0 cells transplanted in C57/BL mouse assessed as decrease in tumour weight at 10 mg/kg, ip measured after 16 days in relative to control. Type of data set: functional. Details: scale not given: the % may be the effect or the level left. The conditions noted are these: time 16 day.
Data set [17] deals with B16-F0. Briefly: Antitumour activity against mouse B16-F0 cells transplanted in C57/BL mouse assessed as decrease in tumour weight at 20 mg/kg, ip measured after 16 days in relative to control. The class given is functional. On the set-up: scale not given: the % may be the effect or the level left. The conditions noted are these: time 16 day.
In data set [18] the test system is B16-F0. Kind of data set: Antitumour activity against mouse B16-F0 cells transplanted in C57/BL mouse assessed as decrease in tumour volume at 10 mg/kg, ip measured after 16 days in relative to control. The class given is functional. The conditions noted are these: time 16 day. Details: scale not given: the % may be the effect or the level left.
In data set [19] the test system is B16-F0. Kind of data set: Antitumour activity against mouse B16-F0 cells transplanted in C57/BL mouse assessed as decrease in tumour volume at 20 mg/kg, ip measured after 16 days in relative to control. The class given is functional. The conditions noted are these: time 16 day. Details: scale not given: the % may be the effect or the level left.
The nature of data set [20]: Toxicity in C57/BL mouse […] with mouse B16-F0 cells assessed as body weight loss at 10 to 20 mg/kg, ip measured after 16 days in relative to control. Type of data set: organism-based. The conditions noted are these: in vivo, 384 h, dose 10-20 mg/kg, time 16 day.
Data set [21] in a line: Toxicity in C57/BL mouse […] with mouse B16-F0 cells assessed as kidney histology at 10 to 20 mg/kg, ip measured after 16 days by H and E staining method in relative to control. The class given is organism-based. The conditions noted are these: in vivo, 384 h, dose 10-20 mg/kg, time 16 day.
A short description of data set [22]: Toxicity in C57/BL mouse […] with mouse B16-F0 cells assessed as liver histology at 10 to 20 mg/kg, ip measured after 16 days by H and E staining method in relative to control. The class given is organism-based. The conditions noted are these: in vivo, 384 h, dose 10-20 mg/kg, time 16 day.
The test system of data set [23] is B16-F0. Kind of data set: Induction of microtubule destabilization in mouse B16-F0 cells assessed as short and wrapped structure at 40 nM measured after 6 hrs by DAPI staining based immunofluorescent assay relative to control. Type of data set: cell-based. Summed up:
as §3

Data set [24] has as its system B16-F0. Briefly: Induction of microtubule destabilization in mouse B16-F0 cells assessed as short and wrapped structure at 160 nM measured after 6 hrs by DAPI staining based immunofluorescent assay relative to control. The class given is cell-based.
Data set [25] deals with B16-F0. Kind of data set: Stabilization of microtubules in mouse B16-F0 cells at 40 nM measured after 6 hrs by DAPI staining based Immunofluorescent assay relative to control. Type of data set: cell-based. The gist of the method:
as §3

Molecules are shown by their SMILES. Activity calls are given as the source filed them. The rule behind the calls is not given here.

For `COc1cc(-c2ccnc3cc(-c4ccc(C)cc4)nn23)cc(OC)c1OC`, the half-maximal inhibitory concentration (IC50) in data set [1] stood at 21 nM; in data set [2], 47 nM; in data set [3], 3 nM; in data set [4], 48 nM; in [5], 21 nM; in [6] it was 2100 nM. The figures for the IC50 in [7], in data set [8] and in data set [9] were 2100 nM, 2100 nM and 1600 nM, respectively. For the same molecule, the outcome in [10] and in data set [23] was Active. Further, the inhibition entry in [11], in data set [12] and in data set [13] was “Active” in each case. Moreover, the half-life at 0.5 µM came to 2.08 h in data set [14] and 2 h in [15]. The Activity in [16] is reported as 38.6%; in [17], 74.5%; in data set [18], 40.1%; in [19] it was 77.4%; in [20], “Non-Toxic”; in [21], “Non-Toxic”. For the same molecule, in [22], the Activity result is reported as “Non-Toxic”.
Regarding `COc1cc2c(c(OC)c1OC)-c1ccc(OC)c(=O)cc1[C@@H](NC(C)=O)CC2` [COLCHICINE], the IC50 in [1] is 81 nM; in [2] it was 18 nM; in data set [3], 107 nM; in data set [4] it was 42 nM; in data set [5] it was 87 nM. Also, the result in data set [24] was Active.
Turning to `CC(=O)O[C@H]1C(=O)[C@@]2(C)[C@H]([C@H](OC(=O)c3ccccc3)[C@]3(O)C[C@H](OC(=O)[C@H](O)[C@@H](NC(=O)c4ccccc4)c4ccccc4)C(C)=C1C3(C)C)[C@]1(OC(C)=O)CO[C@@H]1C[C@@H]2O` [PACLITAXEL], the IC50 in [1] was 41 nM; in data set [5] it was 21 nM. Further, the result in [25] was Active. Moreover, the Activity in [16] is recorded as 60.4%; in data set [18] it was 63.8%; in [20], “Non-Toxic”; in [22], “Non-Toxic”.
For the molecule `COc1cc(-c2ccnc3cc(-c4ccc5c(ccn5C)c4)nn23)cc(OC)c1OC`, the IC50 was found to be 19 nM in data set [1]; 3 nM in [2]; 15 nM in data set [3]; 39 nM in data set [4]; 48 nM in data set [5]; 6700 nM in data set [6]. The IC50 in data set [7] came out at 6400 nM; in data set [8], 6700 nM; in data set [9], 5700 nM. In data set [10], the outcome was Active. For the same molecule, the half-life at 0.5 µM stood at 0.333 h in data set [14] and 0.117 h in data set [15].
